Assay results reported in ChEMBL document CHEMBL2321834 (J Med Chem, 2013).
Activity calls are given as the source filed them. No cut-off for these calls is given here.

Key:
MDA-MB-231 = experiment: Cytotoxicity against human MDA-MB-231 cells at 50 uM after 3 hrs by MTT assay; type: cell-based; settings: mda-mb-231, 3 h
In short: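 MTT conversion read-out, following Denisot et al. Tested at 2.5, 10 and 50 µM with 3 h incubation.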

[1] = target: Estrogen receptor beta (Homo sapiens) (UniProt Q92731); experiment: Displacement of [3H]E2 from human recombinant ERbeta after 1 hr by scintillation counting analysis relative to E2
In short: (§1)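 Competitive binding assay against ERα and ERβ, with E2 as internal reference.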

[2] = target: T1, Estrogen receptor (Homo sapiens) (UniProt P03372); experiment: Displacement of [3H]E2 from human recombinant ERalpha after 1 hr by scintillation counting analysis relative to E2; in short: as §1
T1 sequence (whole entry): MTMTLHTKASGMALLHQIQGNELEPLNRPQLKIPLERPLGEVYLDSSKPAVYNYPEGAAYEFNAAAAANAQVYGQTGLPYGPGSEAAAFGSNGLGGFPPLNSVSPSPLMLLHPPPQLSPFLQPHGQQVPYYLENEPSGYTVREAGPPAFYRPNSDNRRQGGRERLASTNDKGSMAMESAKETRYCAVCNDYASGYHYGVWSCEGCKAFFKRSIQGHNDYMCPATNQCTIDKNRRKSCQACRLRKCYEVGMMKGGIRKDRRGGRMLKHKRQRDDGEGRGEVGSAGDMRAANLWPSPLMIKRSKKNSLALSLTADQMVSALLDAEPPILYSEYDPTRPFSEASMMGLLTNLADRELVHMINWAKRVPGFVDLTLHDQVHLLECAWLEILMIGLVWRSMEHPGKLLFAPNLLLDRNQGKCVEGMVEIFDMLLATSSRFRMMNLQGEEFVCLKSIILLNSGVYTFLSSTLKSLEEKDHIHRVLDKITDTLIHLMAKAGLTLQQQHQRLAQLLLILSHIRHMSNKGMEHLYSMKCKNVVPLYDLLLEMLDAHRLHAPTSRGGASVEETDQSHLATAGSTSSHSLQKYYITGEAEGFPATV

[3] = target: T2, 17-beta-hydroxysteroid dehydrogenase type 1 (Homo sapiens) (UniProt P14061); settings: at 1 µM;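 note: enzyme source was human placental cytosol with tritiated estrone as substrate, 10 min reaction, conversion quantified by HPLC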
T2 sequence (whole entry): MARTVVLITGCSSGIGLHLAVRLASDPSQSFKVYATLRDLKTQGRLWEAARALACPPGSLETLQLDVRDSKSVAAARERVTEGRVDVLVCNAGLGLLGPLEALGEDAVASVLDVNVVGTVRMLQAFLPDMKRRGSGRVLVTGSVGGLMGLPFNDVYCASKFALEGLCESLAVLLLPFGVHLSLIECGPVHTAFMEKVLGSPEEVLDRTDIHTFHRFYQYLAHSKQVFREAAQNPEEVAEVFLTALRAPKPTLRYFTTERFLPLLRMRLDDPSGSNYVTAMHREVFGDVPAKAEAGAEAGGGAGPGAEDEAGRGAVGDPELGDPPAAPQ

[4] = target: T3, 17-beta-hydroxysteroid dehydrogenase type 2 (Homo sapiens, UniProt P37059); experiment: Inhibition of 17beta-HSD2 in human MDA-MB-231 cells using [3H]E2 as substrate after 6 hrs by HPLC analysis; type: cell-based
T3 sequence (P37059 whole entry): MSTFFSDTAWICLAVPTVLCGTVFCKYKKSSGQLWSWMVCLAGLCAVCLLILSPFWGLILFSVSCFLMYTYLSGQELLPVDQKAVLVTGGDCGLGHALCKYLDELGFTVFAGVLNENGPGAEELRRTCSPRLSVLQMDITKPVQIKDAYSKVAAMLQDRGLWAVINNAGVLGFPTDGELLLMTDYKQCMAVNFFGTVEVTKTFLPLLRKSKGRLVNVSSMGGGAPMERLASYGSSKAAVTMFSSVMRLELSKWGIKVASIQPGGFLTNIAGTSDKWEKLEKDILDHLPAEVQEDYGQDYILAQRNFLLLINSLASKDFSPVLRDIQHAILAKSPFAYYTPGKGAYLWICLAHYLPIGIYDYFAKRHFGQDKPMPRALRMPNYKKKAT

[5] = target: T4, Peroxisomal multifunctional enzyme type 2 (Homo sapiens) (UniProt P51659); experiment: Inhibition of human recombinant 17beta-HSD4 SDR domain expressed in Escherichia coli using [6,7-3H]E2 as substrate at 1 uM by scintillation counting analysis
T4 sequence (whole entry): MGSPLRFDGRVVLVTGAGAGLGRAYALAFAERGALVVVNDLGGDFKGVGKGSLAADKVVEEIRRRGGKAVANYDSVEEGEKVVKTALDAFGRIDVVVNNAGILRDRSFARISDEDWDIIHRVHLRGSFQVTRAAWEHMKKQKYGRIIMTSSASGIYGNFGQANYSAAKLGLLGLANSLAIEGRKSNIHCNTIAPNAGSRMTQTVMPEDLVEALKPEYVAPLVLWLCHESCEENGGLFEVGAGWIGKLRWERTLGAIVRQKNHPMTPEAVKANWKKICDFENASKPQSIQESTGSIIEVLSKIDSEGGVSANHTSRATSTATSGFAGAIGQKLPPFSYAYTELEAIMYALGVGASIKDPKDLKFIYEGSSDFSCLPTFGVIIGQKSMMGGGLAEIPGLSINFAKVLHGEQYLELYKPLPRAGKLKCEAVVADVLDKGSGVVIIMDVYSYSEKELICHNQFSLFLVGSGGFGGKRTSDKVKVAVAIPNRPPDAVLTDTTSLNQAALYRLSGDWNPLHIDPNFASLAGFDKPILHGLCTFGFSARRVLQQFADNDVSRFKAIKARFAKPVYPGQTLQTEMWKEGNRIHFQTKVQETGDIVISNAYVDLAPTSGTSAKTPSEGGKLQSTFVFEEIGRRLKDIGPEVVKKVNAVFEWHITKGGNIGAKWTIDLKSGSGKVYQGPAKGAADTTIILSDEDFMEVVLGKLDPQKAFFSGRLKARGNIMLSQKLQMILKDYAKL

[6] = target: T5, 11-beta-hydroxysteroid dehydrogenase 1 (Homo sapiens, UniProt P28845); experiment: Inhibition of human recombinant 11beta-HSD1 expressed in HEK293 cell using [1,2-3H]Cortisone as substrate at 2 uM after 10 mins by scintillation counting analysis; type: cell-based
In short: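 Recombinant human 11β-HSD1 or 11β-HSD2 stably transfected in HEK-293 cells, following a previously described procedure.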
Target sequence in this assay (P28845 whole entry, looked up): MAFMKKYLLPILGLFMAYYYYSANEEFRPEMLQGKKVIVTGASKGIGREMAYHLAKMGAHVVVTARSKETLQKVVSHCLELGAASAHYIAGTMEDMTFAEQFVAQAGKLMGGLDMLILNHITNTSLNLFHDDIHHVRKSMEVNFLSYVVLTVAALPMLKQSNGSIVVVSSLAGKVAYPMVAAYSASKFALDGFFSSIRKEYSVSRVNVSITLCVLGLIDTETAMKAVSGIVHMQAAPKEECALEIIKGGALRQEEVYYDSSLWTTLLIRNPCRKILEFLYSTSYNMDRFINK

[7] = target: T5, 11-beta-hydroxysteroid dehydrogenase 1; experiment: Inhibition of human recombinant 11beta-HSD1 expressed in HEK293 cell using [1,2-3H]Cortisone as substrate after 10 mins by scintillation counting analysis; type: cell-based
Target sequence in this assay (P28845 whole entry): as the sequence (P28845 whole entry, looked up) above

Homo sapiens = species: Homo sapiens; experiment: Selectivity ratio of IC50 for 17beta-HSD1 in human placental microsomal fraction to IC50 for 17beta-HSD2 in human placental microsomal fraction; type: microsomes; settings: Microsome

Chain of Estrogen receptor beta (Homo sapiens) (Q92731 whole entry): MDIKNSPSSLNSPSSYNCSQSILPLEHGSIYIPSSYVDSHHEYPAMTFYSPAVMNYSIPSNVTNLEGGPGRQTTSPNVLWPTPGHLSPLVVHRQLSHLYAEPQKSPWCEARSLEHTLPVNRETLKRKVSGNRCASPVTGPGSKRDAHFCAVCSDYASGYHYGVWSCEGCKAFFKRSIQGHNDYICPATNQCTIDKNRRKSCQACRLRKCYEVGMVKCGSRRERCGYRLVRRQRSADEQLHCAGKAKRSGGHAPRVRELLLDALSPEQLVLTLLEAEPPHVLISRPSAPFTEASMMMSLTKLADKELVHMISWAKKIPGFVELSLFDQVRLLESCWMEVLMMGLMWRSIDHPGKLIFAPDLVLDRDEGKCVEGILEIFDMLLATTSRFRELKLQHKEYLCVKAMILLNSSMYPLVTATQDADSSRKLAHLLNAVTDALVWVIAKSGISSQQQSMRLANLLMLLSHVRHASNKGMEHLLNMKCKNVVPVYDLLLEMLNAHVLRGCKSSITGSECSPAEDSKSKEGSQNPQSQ

## COc1cccc(N(C)C(=O)c2ccc(-c3cccc(OC)c3F)s2)c1
MDA-MB-231
  Activity: Non-toxic
[1]
  RBA: < 0.1%
[2]
  RBA: < 0.1%
[3]
  inhibition: 17%
[4]
  IC50: 0.105 µM
[5]
  inhibition: inactive
[6]
  inhibition: 9%

## COc1cccc(-c2ccc(C(=O)N(C)Cc3cccc(O)c3)s2)c1F
MDA-MB-231
  Activity: Non-toxic
[7]
  IC50: 1 µM
[3]
  inhibition: < 10%
[5]
  inhibition: inactive
Homo sapiens
  Ratio IC50: 73
[6]
  inhibition: 68%
